Here are results for nine compounds from ChEMBL document CHEMBL1122805, “Structure-activity relationships of sparsomycin and its analogues. Octylsparsomycin: the first analogue more active than sparsomycin” (1984).

In brackets after ≈: the same amount, converted by molar mass. Activity calls are given as the source filed them. The rule behind the calls is not given here.

In assay [1] the test system is L1210. In words: In vitro cytostatic activity and inhibition of leukemia L1210 cells. The dose causing 50% of inhibition of colony formation (ID50) relative to untreated control cells; NA-Not Active. In kind it is functional, cell-based. Particulars: Mus musculus. Summed up: (§1)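 Mouse leukemia L1210 cells taken from suspension culture; 100 cells plated per dish in soft agar medium (Dulbecco's with 20% horse serum, 2-mercaptoethanol, L-asparagine, DEAE-dextran, 0.3% agar) containing compound at several concentrations. Continuous exposure 8 days, 37 °C, 10% CO2, humidified. Colonies counted; ID50 from dose-effect curves versus untreated controls. Highest dose tested 100 μg/mL.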

Assay [2] relates to L1210. In words: In vitro cytostatic activity and inhibition of leukemia L1210 cells. The dose causing 50% of inhibition of colony formation (ID50) relative to untreated control cells. In kind it is functional. Particulars: Mus musculus, read-out: ID50 (the source's name). Summed up:
as §1

`CSC[S@+]([O-])C[C@@H](CO)NC(=O)/C=C/c1c(C)nc(O)nc1O`: in the assay with L1210 [1], the ID50 entry is “inactive”. With `CSCSC[C@H](CO)NC(=O)/C=C/c1c(C)nc(O)nc1O`, the IC50 in the assay with L1210 [2] was determined as 4.4 µg/mL (≈ 12.7 µM). On to `Cc1nc(O)nc(O)c1/C=C/C(=O)N[C@H](CO)CSC[S+](C)[O-]` (some centres undefined), for which, in the assay on L1210 [1], the ID50 entry was “inactive”. Same read-out and setting: under `CSC[S@@+]([O-])C[C@@H](CO)NC(=O)/C=C/c1c(C)[nH]c(=O)[nH]c1=O` stands “inactive”. Take `CSC[S@+]([O-])C[C@H](CO)NC(=O)/C=C/c1c(C)[nH]c(=O)[nH]c1=O`: in the assay on L1210 [2], the IC50 was 0.15 µg/mL (≈ 0.415 µM). `CSCSC[C@@H](CO)NC(=O)/C=C/c1c(C)nc(O)nc1O`: the ID50 result in the assay with L1210 [1] was “inactive”. Consider `CCCCCCCCSC[S+]([O-])C[C@H](CO)NC(=O)/C=C/c1c(C)nc(O)nc1O` (some centres undefined), for which the IC50 with L1210 [2] is 0.05 µg/mL (≈ 0.109 µM). Still for that read-out and setting: the figure for `CSC[S@@+]([O-])C[C@H](CO)NC(=O)/C=C/c1c(C)[nH]c(=O)[nH]c1=O` is 2.1 µg/mL (≈ 5.81 µM); for `Cc1nc(O)nc(O)c1/C=C/C(=O)N[C@@H](CO)CSC[S+](C)[O-]` (some centres undefined) it is 66 µg/mL (≈ 183 µM).
